Laboratory results as given in PubChem BioAssay.
Calls of active or inactive are those of the source.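 Rule for the calls, unless noted: active = current rise at least 3 SD above the untreated control mean in each of two repeat wells; inactive = the rest.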

target: Potassium voltage-gated channel subfamily KQT member 2 (Rattus norvegicus) (UniProt O88943); experiment: KCNQ2 thallium flux enhancement – KCNQ2-CHO-K1 cells, selectivity assay for KCNQ1 potentiator project (AID 493009;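 active = mean duplicate potentiation above the buffer control mean plus 5 SD of buffer wells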;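 note: assay conditions were tuned for KCNQ1 rather than KCNQ2 modulators; signal is max minus min fluorescence divided by baseline after thallium stimulus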); settings: FluxOR thallium flux fluorescence, at 10 µM; active compounds read high, scaled: buffer 0, activator control 100
Sequence (O88943 whole entry, looked up): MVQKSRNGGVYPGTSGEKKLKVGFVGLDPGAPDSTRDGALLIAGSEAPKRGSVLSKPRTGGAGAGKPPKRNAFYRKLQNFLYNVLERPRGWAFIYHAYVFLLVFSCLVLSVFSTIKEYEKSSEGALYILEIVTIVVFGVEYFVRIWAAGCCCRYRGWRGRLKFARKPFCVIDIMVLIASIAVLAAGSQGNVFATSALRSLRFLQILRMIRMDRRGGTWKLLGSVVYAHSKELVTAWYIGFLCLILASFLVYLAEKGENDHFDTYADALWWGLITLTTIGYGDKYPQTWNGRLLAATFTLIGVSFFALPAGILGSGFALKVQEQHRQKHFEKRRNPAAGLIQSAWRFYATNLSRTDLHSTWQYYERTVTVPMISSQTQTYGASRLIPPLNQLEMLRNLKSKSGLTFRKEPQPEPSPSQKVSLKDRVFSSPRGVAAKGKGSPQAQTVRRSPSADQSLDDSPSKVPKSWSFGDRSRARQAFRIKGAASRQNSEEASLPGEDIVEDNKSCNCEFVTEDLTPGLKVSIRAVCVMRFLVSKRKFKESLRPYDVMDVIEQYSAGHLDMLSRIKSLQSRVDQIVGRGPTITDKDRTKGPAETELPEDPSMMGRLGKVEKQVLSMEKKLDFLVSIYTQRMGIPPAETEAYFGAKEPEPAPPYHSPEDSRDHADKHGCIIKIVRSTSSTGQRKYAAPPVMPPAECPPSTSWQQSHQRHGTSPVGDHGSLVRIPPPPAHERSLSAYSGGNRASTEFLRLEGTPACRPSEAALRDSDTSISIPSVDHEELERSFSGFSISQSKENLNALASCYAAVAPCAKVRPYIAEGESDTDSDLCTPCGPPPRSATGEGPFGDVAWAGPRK

Q: How did the outcome turn out when CCSc1nnc(-c2ccncc2)n1Cc1ccccc1 was run?
A: inactive

Q: With Cc1ccc(NC(=O)Nc2ccc3c(c2)CCC3)cc1 as the compound, how does the outcome read?
A: inactive

Q: With N/C(=N\OC(=O)c1cccc2ccccc12)c1ccc(Br)cc1 as the compound, how does the outcome read?
A: inactive

Q: Which outcome does the source give for NNc1nc2c(F)cc(F)cc2s1 here?
A: inactive

Q: For S=c1[nH]c(-c2ccccc2)cn1/N=C/c1ccc(Br)cc1, which outcome is on record?
A: inactive

Q: With CCCc1cc(=O)[nH]c(SCC(=O)Nc2ccc(Br)cc2Br)n1 as the compound, how does the outcome read?
A: inactive

Q: With O=C(CSc1nnc(-c2ccco2)o1)Nc1cccc([N+](=O)[O-])c1 as the compound, how does the outcome read?
A: inactive

Q: How did the outcome turn out when Cc1ccc(-n2ncc3c(=O)n(CC(=O)N4CCN(c5ccccc5F)CC4)cnc32)cc1C was run?
A: inactive

Q: Which outcome does the source give for O=C(O)c1cc2cc(F)ccc2[nH]1 here?
A: inactive

Q: How did the outcome turn out when COc1ccc(-c2cc(-c3ccccc3)c(C#N)c(=S)[nH]2)cc1 was run?
A: inactive

Q: Which outcome does the source give for COc1cc(/C=C2\C(=O)N(CCC#N)N=C2C)c(Br)cc1OC(C)C here?
A: inactive

Q: Which outcome does the source give for COC(=O)C1=C(C)Nc2nc(-c3ccccc3)nn2C1c1ccc(C)o1 (configuration not stated) here?
A: inactive

Q: Which outcome does the source give for CCOC(=O)c1sc(NC(=S)NC(=O)c2ccccc2)nc1C here?
A: inactive

Q: For CCOc1ccc(NC(=O)c2ccc(N)cc2)cc1, which outcome is on record?
A: inactive

Q: How did the outcome turn out when NC(=O)CN1C(=O)NC2(CCOc3ccccc32)C1=O (configuration not stated) was run?
A: inactive

Q: For Cc1cccc(/N=C/c2sc3ccccc3c2O)n1, which outcome is on record?
A: inactive

Q: How did the outcome turn out when CCN1CCN(c2ccc(S(=O)(=O)N3CCCC3)cn2)CC1 was run?
A: inactive

Q: CN(CC(=O)NCc1ccccc1Cl)CC(=O)Nc1cccc(F)c1 was tested. Which outcome did it give?
A: inactive

Q: COc1ccc(OC)c(NC(=S)N2CCC(C(O)(c3ccccc3)c3ccccc3)CC2)c1 was tested. Which potentiation did it give?
A: 174% (active)

target: Potassium voltage-gated channel subfamily KQT member 1 (Homo sapiens) (UniProt P51787); experiment: KCNQ1 activators by electrophysiology – IonWorks patch clamp, KCNQ1-CHO cells, orthogonal assay for KCNQ1 potentiator project, confirmation (AID 493184); settings: automated patch clamp current, at 10 µM; active compounds read high
Summary of the method: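 assay system = KCNQ1-expressing CHO cells | medium = external bath solution at pH 7.4 | probe or stimulus = 2,000 ms depolarization, -90 to +40 mV | compound dosing = 10 µM final, single point | measured by = automated voltage clamp, amphotericin B perforated patch | measure = percent current increase versus pre-compound level | replication = duplicates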

Chain of Potassium voltage-gated channel subfamily KQT member 1 (Homo sapiens) (P51787 whole entry, looked up): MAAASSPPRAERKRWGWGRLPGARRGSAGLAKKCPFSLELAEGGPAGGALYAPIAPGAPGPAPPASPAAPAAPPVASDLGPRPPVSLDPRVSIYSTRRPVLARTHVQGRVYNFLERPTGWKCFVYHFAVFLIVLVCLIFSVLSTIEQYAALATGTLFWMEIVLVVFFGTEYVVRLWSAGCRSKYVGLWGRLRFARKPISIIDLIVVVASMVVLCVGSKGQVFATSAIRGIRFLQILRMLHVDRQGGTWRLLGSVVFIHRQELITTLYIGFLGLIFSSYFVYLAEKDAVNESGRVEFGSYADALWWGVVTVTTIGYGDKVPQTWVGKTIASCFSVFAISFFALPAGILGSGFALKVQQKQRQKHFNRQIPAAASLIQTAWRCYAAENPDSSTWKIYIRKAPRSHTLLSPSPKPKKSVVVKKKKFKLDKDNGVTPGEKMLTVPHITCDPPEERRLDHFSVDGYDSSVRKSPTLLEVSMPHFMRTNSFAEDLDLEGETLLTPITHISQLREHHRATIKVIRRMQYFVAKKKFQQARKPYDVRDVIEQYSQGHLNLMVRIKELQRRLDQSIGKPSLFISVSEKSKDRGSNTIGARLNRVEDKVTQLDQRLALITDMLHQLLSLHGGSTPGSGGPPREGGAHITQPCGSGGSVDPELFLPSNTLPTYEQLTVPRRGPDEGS

Q: How did the outcome turn out when S=c1[nH]cnc2scc(-c3ccc(Br)cc3)c12 was run?
A: inactive

Q: With CCc1ccc(-c2ccc3nnc(SC)n3n2)cc1 as the compound, how does the outcome read?
A: inactive

Q: How did the outcome turn out when S=c1nc[nH]c2c1sc1nc(N3CCOCC3)c3c(c12)CCCC3 was run?
A: inactive

Q: CC(C)(C)c1ccc(-n2nc(C#N)c(Cl)cc2=O)cc1 was tested. Which outcome did it give?
A: inactive

Q: With Cc1ccc(C)c(/C=N/n2cc(-c3ccccc3)[nH]c2=S)c1 as the compound, how does the outcome read?
A: inactive

Q: Cc1cc(NC(=O)CSCC(=O)OC(C)C(=O)N(C)Cc2ccccc2)no1 (configuration not stated) was tested. Which outcome did it give?
A: inactive

Q: Which outcome does the source give for CCOc1ccc(OCCCN(C)C)cc1 here?
A: inactive

Q: How did the outcome turn out when O=C(NC(=S)Nc1cccc([N+](=O)[O-])c1)c1ccco1 was run?
A: inactive

Q: With Cc1nc(=S)c2c([nH]1)-c1ccccc1CC21CCCCC1 as the compound, how does the outcome read?
A: inactive

Q: Which outcome does the source give for NC(=O)c1ccsc1NC(=O)COC(=O)Cc1ccsc1 here?
A: inactive

Q: How did the outcome turn out when CCOC(=O)N/C(N)=N/c1nc2ccccc2s1 was run?
A: inactive

Q: For CCOC(=O)CSC(=S)NC(=O)c1ccc(OC)cc1, which outcome is on record?
A: inactive

Q: Which outcome does the source give for O=C(CC1(O)C(=O)N(Cc2ccccc2)c2ccccc21)c1ccncc1 (configuration not stated) here?
A: inactive

Q: With COC(=O)N/N=C/c1cc(C)n(-c2ccc(F)cc2)c1C as the compound, how does the outcome read?
A: inactive

Q: With CSCC(C)N1CCC(n2nccc2NC(=O)CCOc2ccccc2)CC1 (configuration not stated) as the compound, how does the outcome read?
A: inactive

Q: How did the outcome turn out when S=c1[nH]nc(C2CCCCC2)n1/N=C/c1cccc(Cl)c1Cl was run?
A: inactive

Q: For CCC(C)NCC(=O)Nc1sc2c(c1C(N)=O)CCC2 (configuration not stated), which outcome is on record?
A: inactive

Q: For COc1cccc(NC(=S)N/N=C2/CCCCc3ccccc32)c1, which outcome is on record?
A: inactive

Q: How did the outcome turn out when COc1ccc(C(=O)NC(=S)N(C)C2CCCCC2)cc1Br was run?
A: inactive

Q: For Cc1cccc(C(=O)O/N=C(\N)c2cccc([N+](=O)[O-])c2)c1, which outcome is on record?
A: inactive

Q: Which outcome does the source give for CCSc1nnc(-c2ccncc2)n1Cc1ccccc1 here?
A: inactive

Q: Which outcome does the source give for Cc1ccc(NC(=O)Nc2ccc3c(c2)CCC3)cc1 here?
A: inactive

Q: N/C(=N\OC(=O)c1cccc2ccccc12)c1ccc(Br)cc1 was tested. Which outcome did it give?
A: inactive

Q: How did the outcome turn out when NNc1nc2c(F)cc(F)cc2s1 was run?
A: inactive

Q: With S=c1[nH]c(-c2ccccc2)cn1/N=C/c1ccc(Br)cc1 as the compound, how does the outcome read?
A: inactive

Q: How did the outcome turn out when CCCc1cc(=O)[nH]c(SCC(=O)Nc2ccc(Br)cc2Br)n1 was run?
A: inactive

Q: Which outcome does the source give for O=C(CSc1nnc(-c2ccco2)o1)Nc1cccc([N+](=O)[O-])c1 here?
A: inactive

Q: How did the outcome turn out when Cc1ccc(-n2ncc3c(=O)n(CC(=O)N4CCN(c5ccccc5F)CC4)cnc32)cc1C was run?
A: inactive

Q: How did the outcome turn out when O=C(O)c1cc2cc(F)ccc2[nH]1 was run?
A: inactive

Q: Which outcome does the source give for COc1ccc(-c2cc(-c3ccccc3)c(C#N)c(=S)[nH]2)cc1 here?
A: inactive

Q: With COc1cc(/C=C2\C(=O)N(CCC#N)N=C2C)c(Br)cc1OC(C)C as the compound, how does the outcome read?
A: inactive

Q: For COC(=O)C1=C(C)Nc2nc(-c3ccccc3)nn2C1c1ccc(C)o1 (configuration not stated), which outcome is on record?
A: inactive

Q: For CCOC(=O)c1sc(NC(=S)NC(=O)c2ccccc2)nc1C, which outcome is on record?
A: inactive

Q: Which outcome does the source give for CCOc1ccc(NC(=O)c2ccc(N)cc2)cc1 here?
A: inactive

Q: NC(=O)CN1C(=O)NC2(CCOc3ccccc32)C1=O (configuration not stated) was tested. Which outcome did it give?
A: inactive

Q: Which outcome does the source give for Cc1cccc(/N=C/c2sc3ccccc3c2O)n1 here?
A: inactive

Q: CCN1CCN(c2ccc(S(=O)(=O)N3CCCC3)cn2)CC1 was tested. Which outcome did it give?
A: inactive

Q: With CN(CC(=O)NCc1ccccc1Cl)CC(=O)Nc1cccc(F)c1 as the compound, how does the outcome read?
A: inactive

Q: For COc1ccc(OC)c(NC(=S)N2CCC(C(O)(c3ccccc3)c3ccccc3)CC2)c1, which outcome is on record?
A: inactive

target: Potassium voltage-gated channel subfamily E member 1 (Homo sapiens) + Potassium voltage-gated channel subfamily KQT member 1 (Homo sapiens) (UniProt P15382+P51787); experiment: KCNQ1-E1 channel activation – thallium flux, CHO-K1 KCNQ1/E1 cells, selectivity assay for KCNQ1 potentiator project, confirmation (AID 493186;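 active = mean duplicate activation above the buffer control mean plus 5 SD of those controls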); settings: FluxOR thallium flux, at 10 µM; active compounds read high
Summary of the method: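 Test system – CHO-K1 cells with KCNQ1/E1 · Measured by – FluxOR Tl+ flux fluorescence, kinetic read · Controls – buffer low control, R-L3 high control · Times – dye 90 min, compound 20 min, room temperature · Replication – duplicate wells per compound · Doses – one test concentration · Evaluation – fluorescence rise relative to baseline, as percent of R-L3 response above buffer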

Chain of Potassium voltage-gated channel subfamily E member 1 (Homo sapiens) + Potassium voltage-gated channel subfamily KQT member 1 (Homo sapiens) (P51787 whole entry, looked up): as the sequence (P51787 whole entry, looked up) above

Q: For S=c1[nH]cnc2scc(-c3ccc(Br)cc3)c12, which outcome is on record?
A: inactive

Q: How did the outcome turn out when CCc1ccc(-c2ccc3nnc(SC)n3n2)cc1 was run?
A: inactive

Q: For S=c1nc[nH]c2c1sc1nc(N3CCOCC3)c3c(c12)CCCC3, which outcome is on record?
A: inactive

Q: How did the outcome turn out when CC(C)(C)c1ccc(-n2nc(C#N)c(Cl)cc2=O)cc1 was run?
A: inactive

Q: Which outcome does the source give for Cc1ccc(C)c(/C=N/n2cc(-c3ccccc3)[nH]c2=S)c1 here?
A: inactive

Q: Which outcome does the source give for Cc1cc(NC(=O)CSCC(=O)OC(C)C(=O)N(C)Cc2ccccc2)no1 (configuration not stated) here?
A: inactive

Q: Which outcome does the source give for CCOc1ccc(OCCCN(C)C)cc1 here?
A: inactive

Q: For O=C(NC(=S)Nc1cccc([N+](=O)[O-])c1)c1ccco1, which outcome is on record?
A: inactive

Q: With Cc1nc(=S)c2c([nH]1)-c1ccccc1CC21CCCCC1 as the compound, how does the outcome read?
A: inactive

Q: With NC(=O)c1ccsc1NC(=O)COC(=O)Cc1ccsc1 as the compound, how does the outcome read?
A: inactive

Q: CCOC(=O)N/C(N)=N/c1nc2ccccc2s1 was tested. Which outcome did it give?
A: inactive

Q: With CCOC(=O)CSC(=S)NC(=O)c1ccc(OC)cc1 as the compound, how does the outcome read?
A: inactive

Q: How did the outcome turn out when O=C(CC1(O)C(=O)N(Cc2ccccc2)c2ccccc21)c1ccncc1 (configuration not stated) was run?
A: inactive

Q: With COC(=O)N/N=C/c1cc(C)n(-c2ccc(F)cc2)c1C as the compound, how does the outcome read?
A: inactive

Q: How did the outcome turn out when CSCC(C)N1CCC(n2nccc2NC(=O)CCOc2ccccc2)CC1 (configuration not stated) was run?
A: inactive

Q: With S=c1[nH]nc(C2CCCCC2)n1/N=C/c1cccc(Cl)c1Cl as the compound, how does the outcome read?
A: inactive

Q: For CCC(C)NCC(=O)Nc1sc2c(c1C(N)=O)CCC2 (configuration not stated), which outcome is on record?
A: inactive

Q: Which outcome does the source give for COc1cccc(NC(=S)N/N=C2/CCCCc3ccccc32)c1 here?
A: inactive

Q: Which outcome does the source give for COc1ccc(C(=O)NC(=S)N(C)C2CCCCC2)cc1Br here?
A: inactive

Q: With Cc1cccc(C(=O)O/N=C(\N)c2cccc([N+](=O)[O-])c2)c1 as the compound, how does the outcome read?
A: inactive

Q: Which outcome does the source give for CCSc1nnc(-c2ccncc2)n1Cc1ccccc1 here?
A: inactive

Q: How did the outcome turn out when Cc1ccc(NC(=O)Nc2ccc3c(c2)CCC3)cc1 was run?
A: inactive

Q: N/C(=N\OC(=O)c1cccc2ccccc12)c1ccc(Br)cc1 was tested. Which outcome did it give?
A: inactive

Q: For NNc1nc2c(F)cc(F)cc2s1, which outcome is on record?
A: inactive

Q: For S=c1[nH]c(-c2ccccc2)cn1/N=C/c1ccc(Br)cc1, which outcome is on record?
A: inactive

Q: With CCCc1cc(=O)[nH]c(SCC(=O)Nc2ccc(Br)cc2Br)n1 as the compound, how does the outcome read?
A: inactive

Q: O=C(CSc1nnc(-c2ccco2)o1)Nc1cccc([N+](=O)[O-])c1 was tested. Which outcome did it give?
A: inactive

Q: For Cc1ccc(-n2ncc3c(=O)n(CC(=O)N4CCN(c5ccccc5F)CC4)cnc32)cc1C, which outcome is on record?
A: inactive

Q: For O=C(O)c1cc2cc(F)ccc2[nH]1, which outcome is on record?
A: inactive

Q: For COc1ccc(-c2cc(-c3ccccc3)c(C#N)c(=S)[nH]2)cc1, which outcome is on record?
A: inactive

Q: With COc1cc(/C=C2\C(=O)N(CCC#N)N=C2C)c(Br)cc1OC(C)C as the compound, how does the outcome read?
A: inactive

Q: With COC(=O)C1=C(C)Nc2nc(-c3ccccc3)nn2C1c1ccc(C)o1 (configuration not stated) as the compound, how does the outcome read?
A: inactive

Q: How did the outcome turn out when CCOC(=O)c1sc(NC(=S)NC(=O)c2ccccc2)nc1C was run?
A: inactive

Q: For CCOc1ccc(NC(=O)c2ccc(N)cc2)cc1, which outcome is on record?
A: inactive

Q: For NC(=O)CN1C(=O)NC2(CCOc3ccccc32)C1=O (configuration not stated), which outcome is on record?
A: inactive

Q: For Cc1cccc(/N=C/c2sc3ccccc3c2O)n1, which outcome is on record?
A: inactive

Q: How did the outcome turn out when CCN1CCN(c2ccc(S(=O)(=O)N3CCCC3)cn2)CC1 was run?
A: inactive

Q: How did the outcome turn out when CN(CC(=O)NCc1ccccc1Cl)CC(=O)Nc1cccc(F)c1 was run?
A: inactive

Q: For COc1ccc(OC)c(NC(=S)N2CCC(C(O)(c3ccccc3)c3ccccc3)CC2)c1, which outcome is on record?
A: inactive
